Experimental data reported in ChEMBL document CHEMBL2429860, “4-Phenyl-3,4-dihydroquinolone derivatives from Aspergillus nidulans MA-143, an endophytic fungus isolated from the mangrove plant Rhizophora stylosa” (J Nat Prod, 2013).
Active and inactive are the calls of the source. The rule behind the calls is not given here.

Columns and labels:
[1] = Toxicity in brine shrimp; assay type: organism-based; conditions: artemia salina, in vivo; read-out: LD50 (the source's name)
Method in brief: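 Lethality test using brine shrimp (Artemia salina).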

[2] = tested on: Escherichia coli; experiment: Antibacterial activity against Escherichia coli by well diffusion method; assay type: functional, organism-based
Method in brief: (§1)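 Agar well diffusion test run against E. coli and S. aureus, with chloromycetin as the positive control.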

[3] = tested on: K562; experiment: Cytotoxicity against human K562 cells; assay type: functional, cell-based
[4] = tested on: Bel-7402; experiment: Cytotoxicity against human Bel7402 cells; assay type: functional, cell-based
[5] = tested on: HL-60; experiment: Cytotoxicity against human HL60 cells; assay type: functional, cell-based
[6] = tested on: Staphylococcus aureus; experiment: Antibacterial activity against Staphylococcus aureus by well diffusion method; assay type: functional, organism-based; method in brief: as §1
[7] = tested on: MDA-MB-231; experiment: Cytotoxicity against human MDA-MB-231 cells; assay type: functional, cell-based

Row | Compound | LC50 [1] [µM] | Activity [2] | Activity [3] | Activity [4] | Activity [5] | Activity [6] | Activity [7]
1 | CO[C@@H]1C(=O)Nc2ccc(/C=C/[C@@]3(C)CC[C@H](C(C)(C)O)O3)c(O)c2[C@@]1(O)c1ccccc1 | 7.1 | inactive | inactive | inactive | inactive | inactive | inactive
2 | CO[C@@H]1C(=O)Nc2ccc(/C=C/[C@]3(C)CCC(=O)[C@@H](C)C3)c(O)c2[C@@]1(O)c1ccccc1 [AFLAQUINOLONE A] | 5.5 |  |  |  |  |  | 
3 | CO[C@@H]1C(=O)Nc2ccccc2[C@@]1(O)c1ccccc1 |  | inactive | inactive | inactive | inactive | inactive | inactive
4 | CO[C@@H]1C(=O)Nc2ccc(CC=C(C)C)c(O)c2[C@@]1(O)c1ccccc1 | 4.5 | inactive | inactive | inactive | inactive | inactive | inactive
5 | CO[C@@H]1C(=O)Nc2ccc(O)cc2[C@@]1(O)c1ccccc1 |  | inactive | inactive | inactive | inactive | inactive | inactive
6 | O=C1Nc2ccccc2[C@@](O)(c2ccc(O)cc2)[C@@H]1O |  | inactive | inactive | inactive | inactive | inactive | inactive
7 | C=C(C)[C@H]1CC[C@](C)(/C=C/c2ccc3c(c2O)[C@@](O)(c2ccccc2)[C@H](OC)C(=O)N3)O1 |  | inactive | inactive | inactive | inactive | inactive | inactive
